Assay results collected from several papers.
Target: LIM domain kinase 1 (LIMK1, Homo sapiens, UniProt P53667)

Structure (SMILES)	effect on	technique	concentration	remaining binding [%]
Cc1c(NC(=O)c2cc(C(N)=O)nc3cc(F)ccc23)c(C(F)(F)F)nn1Cc1ccc(C#N)cc1	cell-free assay	competition with immobilised ligand	1 µM	78
C[C@@H]1CCN(c2nccc(-c3cnn4ncccc34)n2)C1	binding	–	1 µM	100
N#CC1(c2ccccn2)CCN(Cc2cc(C(=O)N3CCCC3)c(=O)n3ccccc23)CC1	cell-free assay	competition with immobilised ligand	1 µM	98
COc1ccnn2ncc(-c3ccnc(N(C)C)n3)c12	binding	–	1 µM	100
COc1cnc(Nc2cccc(S(N)(=O)=O)c2)nc1N1CCN(c2ccccc2)C(=O)C1	binding	competition with immobilised ligand	1 µM	100
O=C(c1ccc(Nc2ncc(Cl)c(-c3ccc(Cl)s3)n2)cc1)N1CCC(N2CCCC2)CC1	binding	competition with immobilised ligand	1 µM	40
CCC(=O)N[C@H]1CC[C@@H](C(=O)N(C)c2ccc(-c3nc4ccccc4o3)cc2)C1	cell-free assay	competition with immobilised ligand	1 µM	86
Nc1ncc2c(n1)-c1c([nH]c3ccc(C#CC4CC4)cc13)CCCC2	binding	competition with immobilised ligand	1 µM	96
COCCOc1nc(-c2ccc(Cl)nc2)nc2c1CN(C(=O)c1ncn3ccccc13)CC2	cell-free assay	competition with immobilised ligand	0.1 µM	100
C[C@@H](c1ccc(-n2cnc3c(N)ncnc32)cc1)N1CCc2nn(C)c(Cc3ccccc3)c2C1=O	binding	competition with immobilised ligand	0.1 µM	65
CCC(=N\O)/C(C)=C/c1ccc(F)cc1	cell-free assay	competition with immobilised ligand	1 µM	78
CN(C)c1ncc(F)c(-c2cnn3ncccc23)n1	binding	–	1 µM	89
O=C(NCCCN1CCOCC1)c1ccc(Nc2ncc(Cl)c(-c3ccc(Cl)s3)n2)cc1	binding	competition with immobilised ligand	1 µM	83
N[C@H]1CCN(c2nccc(-c3cnn4ncccc34)n2)C1	binding	–	1 µM	81
COc1ncc2cc3ccccc3nc2c1C#N	cell-free assay	competition with immobilised ligand	5 µM	98
CN(C)c1nccc(-c2cnc3ncccn23)n1	binding	–	1 µM	100
O=C(Nc1c[nH]nc1C(=O)NC1CCNCC1)c1cc(F)cc(F)c1	binding	competition with immobilised ligand	1 µM	97
CCCCN(CCCC)C(=O)CN1C[C@@H](c2cc(OC)c3c(c2)OCO3)[C@H](C(=O)O)[C@H]1CC(C)(C)CCC	cell-free assay	competition with immobilised ligand	1 µM	99
Cc1cnn2ncc(-c3ccnc(N(C)C)n3)c2c1	binding	–	1 µM	100
Cc1cnc(Nc2ccc(C(=O)N3CCC(N4CCCC4)CC3)cc2)nc1-c1cc2ccccc2s1	binding	competition with immobilised ligand	1 µM	55
